In the library only some 3% were active in any assay of this set; here they are far more common.
SENP6 inh: SENP6 protease inhibition; Recombinant SENP6 catalytic domain, aminoluciferin luminescence; inhibition, % at 10 µM; actives 1.8% (n = 330,000);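 active = inhibition above about 50% at the single tested dose, limit read from the data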;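 note: plate controls were DMSO wells with enzyme for no effect and DMSO wells lacking enzyme for full effect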
SENP8 block-1: inhibitors of human SENP8 protease | Q96LD8 | purified SENP8, Z-RLRGG-aminoluciferin cleavage, luminescence | inhibition, % at 10 µM | actives 1.2% (n = 330,000) | AID 2540; in the data active = inhibition above about 50%
Target sequence (Q96LD8 whole entry, looked up): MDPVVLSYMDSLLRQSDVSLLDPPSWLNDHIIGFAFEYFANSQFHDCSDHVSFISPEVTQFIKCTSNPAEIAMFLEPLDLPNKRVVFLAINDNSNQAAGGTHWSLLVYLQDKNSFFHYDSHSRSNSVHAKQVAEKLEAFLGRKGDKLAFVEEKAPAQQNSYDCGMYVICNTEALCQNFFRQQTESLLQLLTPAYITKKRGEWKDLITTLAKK
UBC13 polyUb: blocks human UBC13 polyubiquitin chain formation; P61088; TR-FRET; inhibition, % at 20 µM; actives 0.47% (n = 330,000); in the data active = inhibition above about 45%, passing the limit was not always enough
SENP8 block-2: blocks human SENP8 cleavage of Nedd8 substrate | Q96LD8 | recombinant SENP8, Nedd8 substrate fluorescence | inhibition, % at 20 µM | actives 0.64% (n = 360,000) | AID 602440; in the data active = inhibition mostly above about 40%, no sharp cut-off; inactive = mostly below about 27%
SENP7 block: inhibitors of human SENP7 protease; recombinant SENP7, Z-RLRGG-aminoluciferin luminescence, 40 min; actives 1.5% (n = 330,000); AID 434973; inhibition, % at 5 µM;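 active = inhibition above about 50% at the single test dose, limit read from the data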;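 note: plate controls were DMSO with enzyme for no effect and no enzyme buffer wells for full effect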
Apaf1 inhib: human Apaf-1 inhibition | O14727 | reconstituted apoptosome caspase-3 activity, DEVD-Rh110 fluorescence | inhibition, % at 20 µM | actives 0.71% (n = 330,000); active = inhibition of at least 40% at 20 µM;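 note: plate controls were DMSO wells for no effect and DEVD-CHO caspase inhibitor wells for full effect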
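Material: cell-free apoptosome with Apaf-1, procaspase-3 and caspase-9; Buffer or medium: Hepes pH 7.5 with detergent and BSA; Reagent: cytochrome c trigger plus (Z-DEVD)2-Rh110 caspase-3 substrate; Times: compound with Apaf-1, dATP, procaspase-3 30 min, then 50 min reaction, room temperature; Technique: Rh110 fluorescence intensity.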
SENP8 conf: human SENP8 inhibition, confirmed | actives 40% (n = 6,200) | inhibition, % at 12.5 µM | shares compounds with SENP7 block | Recombinant SENP8, Z-RLRGG-aminoluciferin luminescence, 60 min | AID 488912;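 active = mean inhibition across replicates above about 50%, limit read from the data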
SENP6 confirm: human SENP6 inhibition, confirmed | shares compounds with SENP7 block | recombinant SENP6, Z-RLRGG-aminoluciferin luminescence | inhibition, % at 12.5 µM | actives 58% (n = 6,200) | AID 488915
SENP7 confirm: confirmation of human SENP7 protease inhibitors. shares compounds with SENP7 block. recombinant SENP7, Z-RLRGG-aminoluciferin luminescence, 40 min. inhibition, % at 12.5 µM. actives 69% (n = 6,200). AID 488917
Casp3 SENP sel: selectivity test for SENP inhibitors: human caspase-3 inhibition; purified caspase-3, Z-DEVD-aminoluciferin luminescence, 60 min; shares compounds with SENP7 block; actives 60% (n = 6,200); inhibition, % at 12.5 µM; AID 488918;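 active = mean inhibition above about 50%, limit read from the data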;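 note: plate controls were enzyme with DMSO for no effect and wells without caspase-3 for full effect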
Target sequence (P42574 28-227 limits assumed): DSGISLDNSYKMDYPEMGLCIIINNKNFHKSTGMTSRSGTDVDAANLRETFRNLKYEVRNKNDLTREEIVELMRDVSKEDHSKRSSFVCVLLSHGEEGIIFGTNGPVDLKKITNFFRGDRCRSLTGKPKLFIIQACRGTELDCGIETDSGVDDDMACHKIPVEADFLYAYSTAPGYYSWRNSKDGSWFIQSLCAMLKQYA
Luc interf: luminescence interference (SENP counter-screen) | shares compounds with SENP7 block | Pre-incubated SENP8/Z-RLRGG-aminoluciferin, luciferase luminescence interference | inhibition, % at 12.5 µM | actives 39% (n = 6,200) | AID 488919;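 active = mean inhibition above about 50% when retested at one dose, limit read from the data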;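 note: plate controls were DMSO wells with completed reaction for no effect and substrate without enzyme for full effect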
Apaf-1 inh conf: confirmation of Apaf-1 inhibitors; AID 504614; inhibition, % at 20 µM; shares compounds with Apaf1 inhib; actives 25% (n = 1,800); reconstituted apoptosome, caspase-3 DEVD-Rh110 fluorescence;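 active = mean inhibition of at least 40% at 20 µM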;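 note: plate controls were DMSO wells for no effect and DEVD-CHO caspase inhibitor control wells for full effect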
Rh110 interf inh: interferes with Rh110 fluorescence, flagging false Apaf-1 inhibitors. shares compounds with Apaf1 inhib. Rh110 fluorescence interference, quenched caspase reaction. activation (fluorescence interference), % at 20 µM. 1,800 tested, under 10 active;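 active = signal rise of 40% or more at 20 µM, treated as a fluorescence artifact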
Apaf1 inh interf: counter-screen for Apaf-1 inhibitors: fluorescence interference, dose response; shares compounds with Apaf1 inhib; fluorescence interference counterscreen, Apaf-1 assay format; IC50, µM; 460 tested, under 10 active; AID 588538; call rule not given here
Numbers without * were called inactive; i = inactive; ? = inconclusive; · = no result given.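 Rule for the calls, unless noted: active = mean inhibition above about 50% in the one-dose retest (limit read from the data); inactive = the rest.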

SMILES	SENP6 inh	SENP8 block-1	UBC13 polyUb	SENP8 block-2	SENP7 block	Apaf1 inhib	SENP8 conf	SENP6 confirm	SENP7 confirm	Casp3 SENP sel	Luc interf	Apaf-1 inh conf	Rh110 interf inh	Apaf1 inh interf
CCOC(=O)c1ccc(NC(=O)c2ncn3c2C(=O)N[C@H](C)C3)cc1	·	·	·	8.7	·	·	·	·	·	·	·	·	·	·
CCN(CC)CCCNC1=C(Cl)C(=O)c2ccccc2C1=O	75.4*	22.3	-334.0	46.7*	11.0	50.4*	41.1	66.8*	20.6	54.6*	3.1	65.1*	4.1	>100
COc1cc2sc3cc(NCC[C@@H]4CCCN4C)ccc3c(=O)c2cc1OC	57.0*	50.2*	44.9	i	52.8*	54.5*	9.3	9.1	13.3	30.2	36.9	23.5	14.0	·
CN(C)CCCNc1cc(O)c2ncccc2c1	73.7*	48.0	?	-12.4	44.3	77.5*	19.0	62.1*	24.7	89.7*	-7.4	54.6*	3.0	>100
CCn1c(=O)c2cc(C(=O)NCCC(C)C)sc2c2ccccc21	7.4	-7.8	13.5	-293.8	-3.0	17.1	·	·	·	·	·	·	·	·
Cc1nn(CCC(=O)O)c2nc(-c3cccnc3)cc(C(F)(F)F)c12	-10.2	0.4	24.6	i	-7.2	-1.1	·	·	·	·	·	·	·	·
O=C1C(C2=C(O)c3ccccc3C2=O)=Nc2ccccc21	89.3*	79.0*	-93.9	60.4*	16.8	65.8*	14.3	95.1*	99.5*	59.6*	20.2	99.1*	11.5	>100
COc1ccc(C(C)(C)C)cc1NC(=O)CNc1cccc2ccccc12	77.2*	48.4	-60.3	-330.8	24.7	43.8*	11.7	9.6	9.4	3.8	2.1	28.8	7.0	·
CC(=O)N(/N=C1\Sc2ccccc2C1=O)c1ccc(C)cc1C	87.0*	83.4*	-30.6	-52.9	69.7*	43.4*	6.0	65.3*	37.6	15.3	-1.4	25.3	3.6	·
COc1ccc(C(O)c2nc(-c3ccc(OC)c(OC)c3)cs2)cc1 (centres undefined)	·	·	·	17.0	·	·	·	·	·	·	·	·	·	·
Cc1c(C(=O)c2ccc(F)cc2F)c2ccccn2c1CCC#N	58.2*	42.3	-61.0	-4.5	26.1	62.7*	10.8	9.0	-4.3	3.8	-0.6	24.2	9.7	·
C=CC(=O)Nc1cccc(Nc2nc(N[C@H]3CC[C@H](N(C)C)CC3)nc3c2ncn3C(C)C)c1	·	·	·	6.5	·	·	·	·	·	·	·	·	·	·
COc1ccc(S(=O)(=O)N2CCCCC2c2cc(C(=O)NCc3ccccc3)no2)cc1 (centres undefined)	·	·	·	10.6	·	·	·	·	·	·	·	·	·	·
CCOC(=O)c1c(C)oc2c1c(C=NCCC(=O)O)c(O)c1ccccc12	76.8*	66.0*	-92.3	31.5	26.1	81.0*	-18.1	43.6	19.5	-2.6	2.3	59.3*	1.8	>100
CC(C)(C)CNc1cc(N2CCCC2)ccc1[N+](=O)[O-]	1.2	-4.5	-27.8	26.2	-1.4	20.0	·	·	·	·	·	·	·	·

Bioassay records deposited in PubChem by Sanford-Burnham Center for Chemical Genomics.
